Measurements taken from ChEMBL document CHEMBL1914345 (Bioorg Med Chem Lett, 2011).
pKd: −log10 of the molar value.

Columns and labels:
[1] = Inhibition of retinal rod CNGA1/CNGB1 expressed in Xenopus laevis oocytes assessed as blockade of cGMP-induced current at +50 mV holding potential by patch-clamp electrophysiology; format: cell-based; settings: oocyte; read-out: Kd(app)
Summary of the method: (§1)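 Heteromeric retinal CNGA1 plus CNGB1 channels expressed in Xenopus laevis oocytes. Currents activated by 2 mM cGMP and recorded at both +50 and -50 mV. Apparent Kd taken by fitting current amplitudes to a single-binding-site block equation.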

[2] = Inhibition of retinal rod CNGA1/CNGB1 expressed in Xenopus laevis oocytes assessed as blockade of cGMP-induced current at -50 mV holding potential by patch-clamp electrophysiology; format: cell-based; settings: oocyte; read-out: Kd(app); summary of the method: as §1
[3] = test system: Oocyte; experiment: Ratio of 2-(dimethylamino)ethyl 4-(octylamino)benzoate Kd(app) to compound Kd(app) for retinal rod CNGA1/CNGB1 expressed in Xenopus laevis oocytes; format: cell-based
[4] = test system: Oocyte; experiment: Ratio of tetracaine Kd(app) to compound Kd(app) for retinal rod CNGA1/CNGB1 expressed in Xenopus laevis oocytes; format: cell-based
[5] = Ratio of Kd(app) for sodium channel to Kd(app) for retinal rod CNGA1/CNGB1

Question: With `CCCCCCCCNc1ccc(C(=O)OCCN(C)C)cc1[N+](=O)[O-]` as the molecule, how does the pKd [1] read?
Answer: 5.10

Question: And the pKd [2]?
Answer: 4.90

Question: With `CCCCCCCCNc1ccc(C(=O)OCCN(C)C)cc1Cl` as the molecule, how does the pKd [1] read?
Answer: 6.85

Question: What about the Ratio [3] of the same molecule?
Answer: 8

Question: And the pKd [2]?
Answer: 6.42

Question: What about the Ratio [4] of the same molecule?
Answer: 50

Question: Which results are given for `CCCCNc1ccc(C(=O)OCCN(C)C)cc1[N+](=O)[O-]`?
Answer: pKd [1]: 5.26; pKd [2]: 4.71

Question: Which results are given for `CCCCCCCCNc1ccc(C(=O)OCCN(C)C)cc1F`?
Answer: pKd [1]: 6.70; Ratio [3]: 8; pKd [2]: 6.12; Ratio [4]: 50

Question: With `CCCCCCCCNc1ccc(C(=O)OCCN(C)C)cc1Br` as the molecule, how does the pKd [1] read?
Answer: 6.85

Question: What about the Ratio [3] of the same molecule?
Answer: 8

Question: And the pKd [2]?
Answer: 6.62

Question: What about the Ratio [4] of the same molecule?
Answer: 50

Question: Which Ratio [5] does the source give for `CCCCNc1ccc(C(=O)OCC[N+](C)(C)CCCNCCCN)cc1` here?
Answer: 100

Question: With `CCCCCCCCNc1ccc(C(=O)OCCN(C)C)c(Cl)c1` as the molecule, how does the pKd [1] read?
Answer: 7.00

Question: And the Ratio [3]?
Answer: 8

Question: And the pKd [2]?
Answer: 6.66

Question: What about the Ratio [4] of the same molecule?
Answer: 50

Question: With `CCCCCCCCNc1ccc(C(=O)OCCN(C)C)cc1C` as the molecule, how does the pKd [1] read?
Answer: 6.30

Question: And the pKd [2]?
Answer: 5.85

Question: With `CCCCNc1ccc(C(=O)OCCN(C)C)cc1C` as the molecule, how does the pKd [1] read?
Answer: 5.11

Question: And the pKd [2]?
Answer: 4.55

Question: With `CCCCNc1ccc(C(=O)OCCN(C)C)cc1OC` as the molecule, how does the pKd [1] read?
Answer: 5.37

Question: And the pKd [2]?
Answer: 4.74

Question: With `CCCCCCCCNc1ccc(C(=O)OCCN(C)C)cc1OC` as the molecule, how does the pKd [1] read?
Answer: 5.90

Question: And the pKd [2]?
Answer: 5.52

Question: What does the source list for `CCCCNc1ccc(C(=O)OCCN(C)C)cc1Cl`?
Answer: pKd [1]: 5.52; pKd [2]: 4.89

Question: With `CCCCCCCCNc1ccc(C(=O)OCCN(C)C)cc1` as the molecule, how does the pKd [1] read?
Answer: 6.10

Question: And the pKd [2]?
Answer: 5.76
